According to ChEMBL document CHEMBL1136166, “The imidazo[2,1-a]isoindole system. A new skeletal basis for antiplasmodial compounds” (Bioorg Med Chem Lett, 2003):
Values after ≈ are worked out from the molar mass of the structure shown. Values joined by “and” are separate entries in the source; they are usually repeats but may differ in a detail not shown here. Equal entries are not always repeated.

Experiments:
Plasmodium falciparum [1] = assay: Antiplasmodial potency relative to chloroquine; format: functional
How it was run: (§1)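 P. falciparum F32-Tanzania (chloroquine-sensitive) cultured per Trager-Jensen in glucose-enriched RPMI 1640 with 10% human serum, 37 °C, candle jar. Human O+ red cells at 5% haematocrit, 1% parasitaemia. After 24 h, medium replaced with drug-containing medium (final DMSO ≤0.1%) and incubated a further 48 h. Parasitaemia counted on blood smears; IC50 read graphically from % inhibition vs concentration. Triplicate. Index = IC50 chloroquine/IC50 compound ×100.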

Plasmodium falciparum [2] = assay: In vitro inhibitory concentration against Plasmodium falciparum F32; format: functional, organism-based; how it was run: as §1
Ferriprotoporphyrin IX [3] = assay: In vitro inhibitory concentration against ferriprotoporphyrin in biomineralisation assay (FBIT); Not active; format: functional, Plasmodium falciparum
How it was run: (§2)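 Heme biomineralization (FBIT): haemin chloride (0.5 mg/mL stock in DMSO), 0.5 M sodium acetate pH 4.4 and compound solution (10 mg/mL stock) were added in that order, final pH 5–5.2, and incubated at 37 °C for 18–24 h. After centrifugation, the pellet was washed with DMSO and the β-haematin dissolved in 0.1 M NaOH; absorbance read at 405 nm. % inhibition calculated against the solvent control.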

Ferriprotoporphyrin IX [4] = assay: Inhibitory concentration against ferriprotoporphyrin in biomineralisation assay (FBIT); Not active; format: functional, Plasmodium falciparum; how it was run: as §2
Ferriprotoporphyrin IX [5] = assay: In vitro inhibitory concentration against ferriprotoporphyrin in biomineralisation assay (FBIT); format: functional, Plasmodium falciparum; how it was run: as §2
Ferriprotoporphyrin IX [6] = assay: Antiplasmodial potency relative to chloroquine in ferriprotoporphyrin biomineralisation assay; format: functional; details: Plasmodium falciparum
Ferriprotoporphyrin IX [7] = assay: Inhibitory concentration against ferriprotoporphyrin in biomineralisation assay (FBIT); format: functional, Plasmodium falciparum; how it was run: as §2
Ferriprotoporphyrin IX [8] = assay: Inhibitory concentration against ferriprotoporphyrin in biomineralisation (FBIT); format: functional, Plasmodium falciparum; how it was run: as §2

| SMILES | Index (Plasmodium falciparum [1]) | IC50 (Plasmodium falciparum [2]) | other results |
| --- | --- | --- | --- |
| COc1ccc(CCc2cc(O)cc(OC)c2C(=O)N2CCCCC2)cc1 | 0.25% | 6 µg/mL and 16.3 µM |  |
| OC1(Cc2ccccc2)c2ccccc2C2=NCCCN21 (stereo unspecified) | 1.1% | 1 µg/mL and 3.6 µM | IC50 (Ferriprotoporphyrin IX [3]): Not Active; IC50 (Ferriprotoporphyrin IX [4]): Not Active |
| Cn1nc(Cc2ccc(Cl)cc2)c2ccccc2c1=O | <0.1% | 15 µg/mL and 52.8 µM |  |
| Oc1nnc(Cc2ccc3c(c2)OCO3)c2ccccc12 | <0.01% | > 100 µg/mL and > 100 µM |  |
| Cn1nc(Cc2ccc3c(c2)OCO3)c2ccccc2c1=O | 0.4% | 3.8 µg/mL and 11 µM |  |
| Oc1nnc(Cc2ccc(Cl)cc2)c2ccccc12 | 0.18% | 6 µg/mL and 22 µM |  |
| COc1ccc(CC2(O)c3ccccc3C3=NCCCN32)cc1 (stereo unspecified) | 0.5% | 2.3 µg/mL and 7.5 µM |  |
| OC1(Cc2ccc(Cl)cc2)c2ccccc2C2=NCCCN21 (stereo unspecified) | 0.3% | 3.6 µg/mL and 11.5 µM |  |
| Cn1nc(Cc2ccccc2)c2ccccc2c1=O | 0.2% | 5 µg/mL and 20 µM |  |
| COc1cc(CC2(O)c3ccccc3C3=NCCN32)cc(OC)c1OC (stereo unspecified) | 57% | 0.022 µg/mL and 70 nM | IC50 (Ferriprotoporphyrin IX [5]): 1740 µM; Index (Ferriprotoporphyrin IX [6]): 1.6%; IC50 (Ferriprotoporphyrin IX [7]): 590 µg/mL (≈ 1660 µM) |
| OC1(Cc2ccc3c(c2)OCO3)c2ccccc2C2=NCCN21 (stereo unspecified) | 21% | 0.067 µg/mL and 190 nM |  |
| COc1ccc(Cc2nnc(O)c3ccccc23)cc1 | 1.1% | 1 µg/mL and 3.8 µM | IC50 (Ferriprotoporphyrin IX [5]): 5750 µM; Index (Ferriprotoporphyrin IX [6]): 0.5%; IC50 (Ferriprotoporphyrin IX [7]): 1530 µg/mL (≈ 5750 µM) |
| COc1ccc(CC2(O)c3ccccc3C3=NCCN32)cc1OC (stereo unspecified) | 0.4% | 4.9 µg/mL and 9.3 µM |  |
| COc1ccc(CC2(O)c3ccccc3C3=NCCCN32)cc1OC (stereo unspecified) | <0.1% | 32 µg/mL and 104 µM |  |
| COc1cc(Cc2nn(C)c(=O)c3ccccc23)cc(OC)c1OC | <0.1% | 32 µg/mL and > 100 µM |  |
| O=C(C(=O)c1ccccc1C(=O)N1CCCCC1)c1ccc(Cl)cc1 | 0.12% | 12 µg/mL and 33.8 µM |  |
| COc1cc(C(=O)C(=O)c2ccccc2C(=O)N2CCCCC2)cc(OC)c1OC | <0.1% | 30 µg/mL and 82 µM |  |
| COc1ccc(CC(=O)c2ccccc2C(=O)N2CCCCC2)cc1OC | <0.1% | 36 µg/mL and 98 µM |  |
| O=C(Cc1ccc(Cl)cc1)c1ccccc1C(=O)N1CCCCC1 | 0.11% | 12 µg/mL and 35 µM |  |

| SMILES | Index (Plasmodium falciparum [1]) | IC50 (Plasmodium falciparum [2]) | other results |
| --- | --- | --- | --- |
| COc1ccc(Cc2nnc(O)c3ccccc23)cc1OC | <0.1% | 95 µg/mL and > 100 µM |  |
| COc1ccc(Cc2nn(C)c(=O)c3ccccc23)cc1 | 1.1% | 1 µg/mL and 3.6 µM | IC50 (Ferriprotoporphyrin IX [3]): Not Active; IC50 (Ferriprotoporphyrin IX [4]): Not Active |
| O=C(C(=O)c1ccccc1C(=O)N1CCCCC1)c1ccc2c(c1)OCO2 | 0.2% | 8.5 µg/mL and 20.7 µM |  |
| COc1cc(CC2(O)c3ccccc3C3=NCCCN32)cc(OC)c1OC (stereo unspecified) | 0.2% | 5.2 µg/mL and 16.1 µM |  |
| OC1(Cc2ccccc2)c2ccccc2C2=NCCN21 (stereo unspecified) | 0.4% | 2.5 µg/mL and 9.5 µM |  |
| COc1ccc(CC(=O)c2ccccc2C(=O)N2CCCCC2)cc1 | <0.1% | > 100 µg/mL and > 100 µM |  |
| COc1ccc(CCc2cc(O)cc(OC)c2C(=O)O)cc1 [ISONOTHOLAENIC ACID] | <0.1% | 16 µg/mL and 53 µM |  |
| COc1ccc(Cc2nn(C)c(=O)c3ccccc23)cc1OC | <0.1% | 26 µg/mL and 84 µM |  |
| O=c1[nH]nc(Cc2ccccc2)c2ccccc12 | <0.1% | > 100 µg/mL and > 100 µM |  |
| COc1ccc(C(=O)C(=O)c2ccccc2C(=O)N2CCCCC2)cc1OC | <0.1% | 32 µg/mL and 84 µM |  |
| OC1(Cc2ccc3c(c2)OCO3)c2ccccc2C2=NCCCN21 (stereo unspecified) | <0.1% | 38 µg/mL and 104 µM |  |
| C=C[C@H]1CN2CC[C@H]1C[C@H]2[C@H](O)c1ccnc2ccc(OC)cc12 [QUININE] |  |  | IC50 (Ferriprotoporphyrin IX [5]): 250 µM; Index (Ferriprotoporphyrin IX [6]): 11%; IC50 (Ferriprotoporphyrin IX [8]): 80 µg/mL (≈ 247 µM) |
| COc1ccc(CC2(O)c3ccccc3C3=NCCN32)cc1 (stereo unspecified) | 100% | 0.017 µg/mL and 40 nM | IC50 (Ferriprotoporphyrin IX [3]): Not Active; IC50 (Ferriprotoporphyrin IX [4]): Not Active |
| COc1ccc(C(=O)C(=O)c2ccccc2C(=O)N2CCCCC2)cc1 | <0.1% | 17 µg/mL and 48 µM |  |
| CCN(CC)CCCC(C)Nc1ccnc2cc(Cl)ccc12 (stereo unspecified) [CHLOROQUINE] |  |  | IC50 (Ferriprotoporphyrin IX [5]): 28 µM; IC50 (Ferriprotoporphyrin IX [7]): 8.5 µg/mL (≈ 26.6 µM) |
| COc1cc(Cc2nnc(O)c3ccccc23)cc(OC)c1OC | <0.01% | > 100 µg/mL and > 100 µM |  |
| OC1(Cc2ccc(Cl)cc2)c2ccccc2C2=NCCN21 (stereo unspecified) | 36% | 0.036 µg/mL and 110 nM | IC50 (Ferriprotoporphyrin IX [3]): Not Active; IC50 (Ferriprotoporphyrin IX [4]): Not Active |
| O=C(Cc1ccc2c(c1)OCO2)c1ccccc1C(=O)N1CCCCC1 | <0.1% | > 100 µg/mL and > 100 µM |  |
| COc1cc(CC(=O)c2ccccc2C(=O)N2CCCCC2)cc(OC)c1OC | <0.1% | 100 µg/mL and > 100 µM |  |
